Results on 6 compounds are retold here after ChEMBL document CHEMBL5370638.

Common to all, as to assay type: functional, cell-based
Test [1] concerns the target T1, Vasopressin V1b receptor (Homo sapiens) (UniProt P47901).
T1 sequence (whole entry): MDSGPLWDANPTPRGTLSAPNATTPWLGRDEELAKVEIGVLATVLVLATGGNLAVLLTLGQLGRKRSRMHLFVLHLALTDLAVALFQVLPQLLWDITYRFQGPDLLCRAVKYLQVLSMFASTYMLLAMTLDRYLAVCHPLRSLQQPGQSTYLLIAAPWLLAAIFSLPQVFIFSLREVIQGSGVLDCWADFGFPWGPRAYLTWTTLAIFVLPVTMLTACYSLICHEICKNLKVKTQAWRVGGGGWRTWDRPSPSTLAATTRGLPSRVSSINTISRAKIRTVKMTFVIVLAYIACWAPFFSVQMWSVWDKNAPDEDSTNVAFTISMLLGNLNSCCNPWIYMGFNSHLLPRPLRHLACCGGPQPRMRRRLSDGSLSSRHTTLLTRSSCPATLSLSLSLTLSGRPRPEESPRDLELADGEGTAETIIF
In words: Activation of human C-terminal GFP-tagged V1b receptor in HEK293 cells assessed as CREB phosphorylation at 1 nM incubated for 60 mins by immunostaining analysis. The essentials:
(§1)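 HEK293 cells stably expressing human V1bR with C-terminal GFP were plated overnight on poly-D-lysine coverslips and serum-starved for one day. Ligands in serum-free medium were applied for 60 min; the Z-form was diode-activated at 340 nm. Cells were fixed in 4% PFA, immunostained (anti-GFP, anti-pCREB, Hoechst) and imaged confocally. pCREB signal was normalized to medium-only controls; internalization was scored from GFP location.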

Another test relates to HEK293. In words: Induction of C-terminal GFP-tagged V1b receptor internalization in HEK293 cells at 1 nM incubated for 60 mins by fluorescence microscopy analysis. Particulars: Homo sapiens. In a few lines: as §1
For test [2], the target named is Vasopressin V1a receptor (Homo sapiens) (UniProt P37288). In words: Agonist activity at human V1a receptor transfected in HEK293 cells upto 10 uM incubated for 1 hr by IP-one HTRF assay. The essentials:
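Stable HEK293 lines expressing hOTR, hV1aR or hV1bR (10,000 cells/well, 48 h) were preincubated in stimulation buffer for 15 min, then given ligand for 1 h at 37 °C. Z-forms were pre-irradiated at 340 nm for 1 min.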
A general note: Time-resolved FRET reads energy transfer from a long-lived donor to a nearby acceptor.

Test [3] has the same target. In words: Antagonist activity at human V1a receptor transfected in HEK293 cells at 10 uM relative to control. Conditions: filed as antagonist. The essentials: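 V1aR-expressing HEK293 cells received VP (1 nM final) premixed with test compound (10 or 100 μM), incubated for 1 h at 37 °C. IP1 accumulation was measured by HTRF (665/615 nm) and normalized to basal (0%) and maximal VP (100%). […] At least three independent experiments were run, each in triplicate.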

Active and inactive are the calls of the source. The calls are words filed in the database; no cut-off is given here. Numbered stars: 1 amine (or outer) side, 2 acyl side, 3 side chain; on linkers, the order of the positions; unused ones are H or OH. Bridge positions count the residues as written; N and C are the ends. Square brackets hold non-standard residues; d marks the D form. Peptide text beside a SMILES is read from it. AMPB(E) = O=C(c1ccc(/N=N/c2ccc(CN[*:1])cc2)cc1)[*:2]; X3 = O=C(c1ccccc1/N=N\c1ccccc1C(=O)[*:2])[*:1]; X4 = O=C(c1ccccc1/N=N/c1ccccc1C(=O)[*:2])[*:1]; Dap = NC[C@H](N)C(=O)O

Chain of Vasopressin V1a receptor (Homo sapiens) (P37288 whole entry, looked up): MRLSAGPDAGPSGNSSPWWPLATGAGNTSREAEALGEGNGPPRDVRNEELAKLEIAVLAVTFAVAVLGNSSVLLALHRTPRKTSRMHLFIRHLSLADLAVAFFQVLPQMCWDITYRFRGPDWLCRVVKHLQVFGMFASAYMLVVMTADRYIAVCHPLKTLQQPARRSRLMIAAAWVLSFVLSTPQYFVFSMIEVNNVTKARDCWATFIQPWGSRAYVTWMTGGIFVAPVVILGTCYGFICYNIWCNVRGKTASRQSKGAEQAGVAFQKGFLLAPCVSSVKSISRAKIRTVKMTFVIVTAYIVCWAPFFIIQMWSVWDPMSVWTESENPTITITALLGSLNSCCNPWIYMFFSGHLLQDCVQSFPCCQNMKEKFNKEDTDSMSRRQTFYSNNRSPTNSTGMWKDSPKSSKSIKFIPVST

As for `NC(=O)CC[C@@H]1NC(=O)[C@H](Cc2ccc(/N=N/c3ccccc3)cc2)NC(=O)[C@H](Cc2ccc(O)cc2)NC(=O)[C@@H](N)CSSC[C@@H](C(=O)N2CCC[C@H]2C(=O)N[C@@H](CCCN=C(N)N)C(=O)NCC(N)=O)NC(=O)[C@H](CC(N)=O)NC1=O`, the outcome (in test [1]; with HEK293) was inactive.
Take `NC(=O)CC[C@@H]1NC(=O)[C@H](Cc2ccc(/N=N\c3ccccc3)cc2)NC(=O)[C@H](Cc2ccc(O)cc2)NC(=O)[C@@H](N)CSSC[C@@H](C(=O)N2CCC[C@H]2C(=O)N[C@@H](CCCN=C(N)N)C(=O)NCC(N)=O)NC(=O)[C@H](CC(N)=O)NC1=O`: the outcome with HEK293 was Active.
In the case of `NC(=O)CC[C@@H]1NC(=O)[C@H](Cc2ccccc2)NC(=O)[C@H](Cc2ccc(O)cc2)NC(=O)[C@@H](N)CSSC[C@@H](C(=O)NCc2ccc(/N=N/c3ccc(C(=O)NCC(N)=O)cc3)cc2)NC(=O)[C@H](CC(N)=O)NC1=O` (H-CYFQNC[AMPB(E)]G-NH2; disulfide 1-6), the result in test [2] was inactive.
The same measure, in the same setting: the entry for `NC(=O)CC[C@@H]1NC(=O)[C@H](Cc2ccccc2)NC(=O)[C@H](Cc2ccc(O)cc2)NC(=O)[C@@H](N)CSSC[C@@H](C(=O)NCc2ccc(/N=N/c3ccc(C(=O)N[C@@H](CCCN=C(N)N)C(=O)NCC(N)=O)cc3)cc2)NC(=O)[C@H](CC(N)=O)NC1=O` (H-CYFQNC[AMPB(E)]RG-NH2; disulfide 1-6) is “inactive”.
As for `NC(=O)CC[C@@H]1NC(=O)[C@H](Cc2ccccc2)NC(=O)[C@H](Cc2ccc(O)cc2)NC(=O)c2ccccc2/N=N\c2ccccc2C(=O)NC[C@@H](C(=O)N2CCC[C@H]2C(=O)N[C@@H](CCCN=C(N)N)C(=O)NCC(N)=O)NC(=O)[C@H](CC(N)=O)NC1=O` (YFQN[Dap]PRG-NH2; linker N-5 via X3), the result in test [3] was Active.
As for `NC(=O)CC[C@@H]1NC(=O)[C@H](Cc2ccccc2)NC(=O)[C@H](Cc2ccc(O)cc2)NC(=O)c2ccccc2/N=N/c2ccccc2C(=O)NC[C@@H](C(=O)N2CCC[C@H]2C(=O)N[C@@H](CCCN=C(N)N)C(=O)NCC(N)=O)NC(=O)[C@H](CC(N)=O)NC1=O` (YFQN[Dap]PRG-NH2; linker N-5 via X4), the result in test [3] was Active.
